Reference: ChEMBL document CHEMBL1275410, “Synergy between polyethylenimine and different families of antibiotics against a resistant clinical isolate of Pseudomonas aeruginosa” (2008)
≈ marks a conversion by molar mass, not a printed value. Calls of active or inactive are those of the source. No cut-off for these calls is given here.

How the values were obtained:
Format in all cases: functional
[1] = system: Pseudomonas aeruginosa; assay: Antibacterial activity against Pseudomonas aeruginosa 100609 after 20 hrs by broth microdilution assay
Summary of the method: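 Broth microdilution in TSB per CLSI: a 5 × 10^5 CFU/ml inoculum (OD660 0.02) was added to serial twofold antibiotic dilutions. Plates were shaken at 37°C for 20 h. MIC was the lowest concentration with no visible growth, determined in triplicate.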

[2] = system: Pseudomonas aeruginosa; assay: FIC index, ratio of MIC for Pseudomonas aeruginosa 100609 in presence of 250 ug/ml polyethylenimine to MIC for Pseudomonas aeruginosa 100609
[3] = system: Pseudomonas aeruginosa; assay: Antibacterial activity against Pseudomonas aeruginosa 100609 assessed as reduction in bacterial count at 0.25 times MIC after 9 hrs by time-kill assay in presence of 250 ug/ml polyethylenimine relative to control
Summary of the method: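 Time-kill assay: TSB was seeded from a 17-h preculture to 5 × 10^7 CFU/ml (set by OD660). Antibiotic was at 25% of MIC, with PEI at a final 250 nM (legend gives 250 μg/ml). Controls were PEI alone, antibiotic alone and bacteria alone. Viable counts on LB agar were taken at 0, 1.5, 3, 6 and 9 h, in triplicate. Synergy was a ≥2.0 mean log10 CFU/ml drop versus antibiotic alone.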

[4] = system: Pseudomonas aeruginosa; assay: FIC index, ratio of MIC for Pseudomonas aeruginosa 25619 in presence of 250 ug/ml polyethylenimine to MIC for Pseudomonas aeruginosa 25619
Summary of the method: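 Checkerboard combination of PEI (mean MW 10 kDa) with antibiotic against P. aeruginosa ATCC 25619, in TSB inoculated at about 5 × 10^5 CFU/ml, run in triplicate. ΣFIC was derived from the combination; 0.5 to 2.0 is read as indifference and ≥4.0 as antagonism.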

[5] = Pseudomonas aeruginosa, 100609, 20 h

Row | Compound | MIC [1, 5] [µg/mL] | fractional inhibitory concentration index (FICI) [2] | fold change (FC) [3] | fractional inhibitory concentration index (FICI) [4] | Activity [3] | MIC [1] [µg/mL]
1 | CC1(C)S[C@@H]2[C@H](NC(=O)[C@H](N)c3ccccc3)C(=O)N2[C@H]1C(=O)O [AMPICILLIN] | 2240 (≈ 6410 µM) |  |  |  |  | 
2 | CC1(C)S[C@@H]2[C@H](NC(=O)C(C(=O)O)c3ccccc3)C(=O)N2[C@H]1C(=O)O (some centres undefined) [CARBENICILLIN] | 2240 (≈ 5920 µM) |  |  |  |  | 
3 | CO/N=C(\C(=O)N[C@@H]1C(=O)N2C(C(=O)O)=C(COC(C)=O)CS[C@H]12)c1csc(N)n1 [CEFOTAXIME] | 960 (≈ 2110 µM) | 0.14 |  |  |  | 
4 | CC(C)(O/N=C(\C(=O)N[C@@H]1C(=O)N2C(C(=O)[O-])=C(C[n+]3ccccc3)CS[C@H]12)c1csc(N)n1)C(=O)O [CEFTAZIDIME] | 400 (≈ 732 µM) | 0.04 | 100000 | 0.09 |  | 
5 | O=C(N[C@H](CO)[C@H](O)c1ccc([N+](=O)[O-])cc1)C(Cl)Cl [CHLORAMPHENICOL] | 100 (≈ 309 µM) | 0.41 | 100000 |  |  | 
6 | O=C(O)c1cn(C2CC2)c2cc(N3CCNCC3)c(F)cc2c1=O [CIPROFLOXACIN] | 30 (≈ 90.5 µM) | 1 |  |  |  | 
7 | CC[C@H]1OC(=O)[C@H](C)[C@@H](O[C@H]2C[C@@](C)(OC)[C@@H](O)[C@H](C)O2)[C@H](C)[C@@H](O[C@@H]2O[C@H](C)C[C@H](N(C)C)[C@H]2O)[C@](C)(O)C[C@@H](C)C(=O)[C@H](C)[C@@H](O)[C@]1(C)O [ERYTHROMYCIN] | 140 (≈ 191 µM) | 1 |  |  |  | 
8 | NC[C@@H]1O[C@@H](O[C@H]2[C@H](O)[C@@H](O[C@H]3O[C@H](CO)[C@@H](O)[C@H](N)[C@H]3O)[C@H](N)C[C@@H]2N)[C@@H](O)[C@H](O)[C@H]1O [KANAMYCIN A] | 1600 (≈ 3300 µM) | 1.21 |  |  |  | 
9 | CCn1cc(C(=O)O)c(=O)c2cc(F)c(N3CCNCC3)cc21 [NORFLOXACIN] | 15 (≈ 47 µM) | 0.68 |  |  |  | 
10 | CO[C@@H]1[C@@H](OC(N)=O)[C@@H](O)[C@H](Oc2ccc3c(O)c(NC(=O)c4ccc(O)c(CC=C(C)C)c4)c(=O)oc3c2C)OC1(C)C [NOVOBIOCIN] | 1600 (≈ 2610 µM) | 0.1 | 100000000 | 0.35 |  | 
11 | CC1COc2c(N3CCN(C)CC3)c(F)cc3c(=O)c(C(=O)O)cn1c23 (centres undefined) [OFLOXACIN] | 10 (≈ 27.7 µM) | 1 |  |  |  | 
12 | CCN1CCN(C(=O)N[C@@H](C(=O)N[C@@H]2C(=O)N3[C@@H]2SC(C)(C)[C@@H]3C(=O)O)c2ccccc2)C(=O)C1=O [PIPERACILLIN] | 40 (≈ 77.3 µM) |  |  |  |  | 
13 | CO[C@H]1/C=C/O[C@@]2(C)Oc3c(C)c(O)c4c(O)c(c(/C=N/N5CCN(C)CC5)c(O)c4c3C2=O)NC(=O)/C(C)=C\C=C\[C@H](C)[C@H](O)[C@@H](C)[C@@H](O)[C@@H](C)[C@H](OC(C)=O)[C@@H]1C [RIFAMPIN] | 20 (≈ 24.3 µM) | 0.05 | 100000 |  |  | 
14 | CN(C)[C@@H]1C(O)=C(C(N)=O)C(=O)[C@@]2(O)C(O)=C3C(=O)c4c(O)cccc4[C@@](C)(O)[C@H]3C[C@@H]12 [TETRACYCLINE] | 20 (≈ 45 µM) | 1 |  |  |  | 
15 | CC1(C)S[C@@H]2[C@H](NC(=O)[C@H](C(=O)O)c3ccsc3)C(=O)N2[C@H]1C(=O)O [TICARCILLIN] | 1120 (≈ 2910 µM) |  |  |  |  | 
16 | NC[C@H]1O[C@H](O[C@H]2[C@H](O)[C@@H](O[C@H]3O[C@H](CO)[C@@H](O)[C@H](N)[C@H]3O)[C@H](N)C[C@@H]2N)[C@H](N)C[C@@H]1O [TOBRAMYCIN] | 50 (≈ 107 µM) | 4.81 |  |  |  | 
17 | CN[C@H](CC(C)C)C(=O)N[C@H]1C(=O)N[C@@H](CC(N)=O)C(=O)N[C@H]2C(=O)N[C@H]3C(=O)N[C@H](C(=O)N[C@H](C(=O)O)c4cc(O)cc(O)c4-c4cc3ccc4O)[C@H](O)c3ccc(c(Cl)c3)Oc3cc2cc(c3O[C@@H]2O[C@H](CO)[C@@H](O)[C@H](O)[C@H]2O[C@H]2C[C@](C)(N)[C@H](O)[C@H](C)O2)Oc2ccc(cc2Cl)[C@H]1O [VANCOMYCIN] | 1120 (≈ 773 µM) | 3.4 |  |  | inactive | 
18 | COLISTIN |  | 2.01 |  |  |  | 5
19 | GENTAMICIN |  | 1.72 |  |  |  | 1120
20 | POLYMYXIN B |  | 2.01 |  |  | inactive | 5
